Measured values from paper PMC8682764 (Nucleic Acids Research, 2021).
Where a SMILES comes first, the peptide text is derived from it. Bridges are numbered along the chain shown (N, C = ends). [ ]: non-standard residue; d: D form. The star is where a group is joined. d(αMeK) = C[C@@](N)(CCCCN)C(=O)O; dPhg = N[C@@H](C(=O)O)c1ccccc1; Isobutyryl = CC(C)C(=O)*; Abu = CC[C@H](N)C(=O)O

What was measured:
[1] = test system: WDR5 / MBP-LANAΔ33–888 interaction; assay: Co-precipitation of WDR5 with MBP-LANAΔ33–888; format: binding; conditions: co-precipitation with MBP-LANAΔ33–888, Coomassie blue detection
[2] = test system: WDR5 in LANA/MLL1 complex; assay: Co-precipitation of ASH2L, RbBP5, WDR5 or MLL1-SET with MBP-LANAΔ33–888; format: binding; conditions: co-precipitation with MBP-LANAΔ33–888, immunoblot
[3] = test system: WDR5 WIN binding pocket / MLL1-WDR5 interaction; conditions: cited from earlier work
WDR5 = assay: Co-IP of GFP-LANA regions with Flag-WDR5; format: binding; conditions: co-IP after expression in 293T cells, anti-Flag
How it was run: (§1)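 Incubated overnight at 4°C with anti-Flag M2 (2 μg) agarose beads. Beads washed 3–6 times in lysis buffer and eluted in SDS buffer. Proteins resolved by SDS-PAGE and detected by western blot.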

MLL1 = assay: Co-IP of GFP-LANA regions with MLL1; format: binding; conditions: co-IP after expression in 293T cells, anti-Flag
How it was run: as §1

Row | Molecule | effect on WDR5-LANA interaction [1] | exclusion of WDR5 from LANA/MLL1 complex [2] | MLL1-WDR5 interaction inhibition [3] | interaction with WDR5 (WDR5) | interaction with MLL1 (MLL1)
1 | CC[C@@H]1NC(=O)[C@H](CCCN=C(N)N)NC(=O)[C@](C)(NC(=O)C(C)C)CCCCNC(=O)[C@@H](c2ccccc2)NC1=O [MM-401] (Isobutyryl-[d(αMeK)]R[Abu][dPhg]; lactam 1-C) | blocked the interaction of WDR5 with LANA | excluded nearly all WDR5 from the LANA/MLL1 complex | occupies the WDR5 WIN binding pocket and thereby inhibits MLL1-WDR5 interaction |  | 
2 | LANA 779–1049: GFP-LANA fragment 779–1049 (protein, left off: GFP, end not stated, kept) QEQELEEQEQELEEQEQELEEQEQELEEQEQELEEQEQELEEQEQELEEQEQELEEQEQELEEQEVEEQEQEVEEQEQEQEEQELEEVEEQEQEQEEQEEQELEEVEEQEEQELEEVEEQEEQELEEVEEQEQQELEEVEEQEQQGVEQQEQETVEEPIILHGSSSEDEMEVDYPVVSTHEQIASSPPGDNTPDDDPQPGPSREYRYVLRTSPPHRPGVRMRRVPVTHPKKPHPRYQQPPVPYRQIDDCPAKARPQHIFYRRFLGKDGRRD |  |  |  | interacted with LANA 779–1049 | did not
